Source: ChEMBL document CHEMBL3576864, “Striatoids A-F, Cyathane Diterpenoids with Neurotrophic Activity from Cultures of the Fungus Cyathus striatus” (J Nat Prod, 2015)
The source made the active and inactive calls. The calls are words filed in the database; no cut-off is given here.

What was measured:
PC-12 [1] = test: Effect on neurite outgrowth in rat PC12 cells at 10 to 40 uM after 48 hrs by inverted microscopic analysis; type: functional, cell-based
In short: (§1)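 PC-12 cells grown in F-12 (Ham) with 10% heat-inactivated HS, 5% FBS, penicillin/streptomycin, 37 °C, 5% CO2. Seeded on poly-L-lysine wells (2 × 10^4 cells/mL), 24 h. Switched to low serum (1% HS, 0.5% FBS), then dosed 10–40 μM with NGF 20 ng/mL (vehicle 0.1% DMSO), triplicate wells, 48 h. Phase-contrast scoring: ≥100 cells in each of five random fields; neurite ≥ one cell body = positive, as % of cells.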

PC-12 [2] = test: Neurotrophic activity in rat PC12 cells assessed as enhancement of NGF-induced neurite outgrowth after 48 hrs by inverted microscopic analysis; type: functional, cell-based; in short: as §1

SMILES | Activity (PC-12 [1]) | Activity (PC-12 [2])
CC(C)C1=C2[C@H]3CC=C4[C@@H](O)[C@@]5(O)CO[C@H]6O[C@@H]([C@@H]4[C@@]6(O)[C@H]5O)[C@]3(C)CC[C@@]2(C)[C@@H](O)C1 | inactive | Dose-dependent effect
CC(C)C1=C2[C@H]3CC=C4[C@H]5O[C@H]6CO[C@H]7O[C@@H]([C@@H]4[C@@]7(O)[C@@]6(O)O5)[C@]3(C)CC[C@@]2(C)[C@@H](O)C1 | inactive | Dose-dependent effect
CO[C@H]1O[C@@]2(O)[C@H](O)CO[C@H]3O[C@H]4[C@@H]([C@@H]1CC[C@@H]1C5=C(C(C)C)C[C@H](O)[C@]5(C)CC[C@]14C)[C@]32O | inactive | Dose-dependent effect
CC(=O)O[C@@H]1C2=CC[C@@H]3C4=C(C(C)C)C[C@H](O)[C@]4(C)CC[C@@]3(C)[C@H]3O[C@@H]4OC[C@@]1(O)[C@H](O)[C@]4(O)[C@H]23 | inactive | Dose-dependent effect
CC(=O)O[C@@H]1[C@H]2CC[C@@H]3C4=C(C(C)C)C[C@H](O)[C@]4(C)CC[C@@]3(C)[C@H]3O[C@@H]4OC[C@@]1(O)[C@H](O)[C@]4(O)[C@H]23 | inactive | Dose-dependent effect
CC(C)C1=C2[C@H]3CC=C4[C@@H]5O[C@]6(O)[C@@]7(O)[C@@H](OC[C@]6(O)O5)O[C@@H]([C@@H]47)[C@]3(C)CC[C@@]2(C)[C@@H](O)C1 | inactive | Dose-dependent effect
